# Screening data: PubChem BioAssay, several laboratories
# RanGTP-Impb inh: disruptors of Ran-importin-beta complex formation – biochemical, FRET, CFP-Ran, YFP-importin-beta, homogeneous, primary screen; cell-free CFP-Ran/YFP-importin-beta FRET ratio; inhibition, % (no concentration beside the values); 300,000 compounds, 1.1% hits; AID 2216;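 active = more than half of the replicate wells show a fall in the fluorescence ratio signal beyond about 16%, limit read from the data, passing the limit was not always enough; inconclusive = exactly half of the replicate wells pass the set limit; inactive = fewer than half of replicates pass the limit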;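 also: 0% = DMSO wells and 100% = Ran loaded with GDP instead of GTP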
# Runt-SMMHC FRET: inhibitors of human RUNX1 Runt domain binding to CBFb-SMMHC; Q01196+Q13951; Cerulean-Runt/Venus-CBFb-SMMHC FRET ratio 530/480, 1 h; inhibition, % at 20 µM; 220,000 compounds, 0.74% hits; AID 1434;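 active = mean inhibition across duplicate retests at 20 µM reaching about 50%, limit read from the data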;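 also: 0% = DMSO wells and 100% = wells with excess untagged CBFb-SMMHC; inhibitors lower the FRET ratio by blocking Runt binding to CBFb-SMMHC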
# p97 inhibitor: inhibitors of human p97 ATPase | 220,000 compounds, 0.42% hits | recombinant p97 ATPase, Kinase-Glo ATP luminescence, 3 h | inhibition, % at 8 µM; in the data active = inhibition above about 15%;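 also: 0% = DMSO vehicle and 100% = wells lacking enzyme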
# Target sequence (P55072 whole entry, looked up): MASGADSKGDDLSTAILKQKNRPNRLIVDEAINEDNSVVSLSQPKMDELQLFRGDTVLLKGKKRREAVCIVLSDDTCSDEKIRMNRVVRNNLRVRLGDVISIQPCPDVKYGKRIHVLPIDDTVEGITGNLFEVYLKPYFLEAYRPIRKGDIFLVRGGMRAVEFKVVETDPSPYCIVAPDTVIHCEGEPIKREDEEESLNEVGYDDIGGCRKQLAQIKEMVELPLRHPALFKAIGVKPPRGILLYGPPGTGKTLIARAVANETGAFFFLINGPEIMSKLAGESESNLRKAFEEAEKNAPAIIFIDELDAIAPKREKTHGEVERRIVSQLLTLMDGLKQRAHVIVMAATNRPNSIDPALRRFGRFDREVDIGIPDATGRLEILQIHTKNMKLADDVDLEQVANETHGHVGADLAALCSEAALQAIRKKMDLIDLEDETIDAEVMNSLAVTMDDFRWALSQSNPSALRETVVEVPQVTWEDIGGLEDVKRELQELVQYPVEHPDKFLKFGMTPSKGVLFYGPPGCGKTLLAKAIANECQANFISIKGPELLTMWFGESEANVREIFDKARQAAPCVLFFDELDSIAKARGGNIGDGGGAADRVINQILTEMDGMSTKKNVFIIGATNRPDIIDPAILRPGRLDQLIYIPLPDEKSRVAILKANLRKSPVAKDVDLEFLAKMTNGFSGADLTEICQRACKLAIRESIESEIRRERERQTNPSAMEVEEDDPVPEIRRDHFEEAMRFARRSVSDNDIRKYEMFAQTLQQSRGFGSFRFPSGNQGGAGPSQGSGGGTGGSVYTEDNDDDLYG
# Hck-Nef inh: inhibitors of human Hck kinase activated by Nef; P08631; Recombinant Hck-YEEI plus Nef, Z-Lyte FRET kinase assay; inhibition, % at 20 µM; 220,000 compounds, 0.68% hits; AID 463187;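 active = Hck-Nef kinase inhibition above about 50%, limit read from the data; inactive = inhibition below that limit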;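 also: 0% = DMSO with Hck plus Nef and 100% = Hck alone without Nef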
# TbHK1 inh: blocks Trypanosoma brucei hexokinase 1 activity | recombinant TbHK1, G6PDH-coupled NADH A340 | inhibition, % at 10 µM | 220,000 compounds, 0.11% hits | AID 1430;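 active = inhibition of 50% or more in the single-dose primary screen; inactive = inhibition below 50%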
# Runt-CBFb FRET: Runt domain-CBFb interaction inhibition; Q01196+Q13951; Cerulean-Runt/Venus-CBFb FRET ratio 530/480, 1 h; inhibition, % at 20 µM; 220,000 compounds, 0.46% hits;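 active = inhibition over about 50% at 20 µM in the single-dose screen, limit read from the data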;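 also: 0% = DMSO wells and 100% = excess unlabeled CBFb competitor control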
#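 Measured by: fluorescence energy transfer, 422 nm excitation, 530/480 nm emission; test system: Cerulean-tagged RUNX1 Runt domain (FRET donor) fusion protein; buffer or medium: Tris pH 7.5 buffer with BSA; compound: one dose, 20 µM compound, 1% DMSO; times: two 1 h room-temperature incubations shielded from light; benchmarks: unlabeled CBFb 5 µM, positive control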
# An asterisk follows results filed as active; ? = inconclusive; . = no result given. Shown are actives, neighbours in structure and some others; about 2.1% of the full set was active somewhere.
SMILES,RanGTP-Impb inh,Runt-SMMHC FRET,p97 inhibitor,Hck-Nef inh,TbHK1 inh,Runt-CBFb FRET
Cc1ccc[n+](-c2nc([O-])sc2C=O)c1,.,-45,2,21,-13,-12
COc1ccc(-c2cc(=O)oc3cc(OC(=O)C4CCCCC4)c(Cl)cc23)cc1,21*,58*,7,40,34,67*
N#CC(C#N)=C/C=C(\Nc1ccc(Cl)cc1)c1ccc(Cl)cc1,66*,-2,5,16,-37,11
Cc1cccn2c(=O)c(/C=C(\C#N)C(=O)NCc3ccco3)c(N3CCCCCC3)nc12,-5,-8,-5,-3,-14,97*
O=C(COC(=O)c1cccc(S(=O)(=O)N2CCCC2)c1)NCc1ccccc1,-2,-1,0,-9,-1,2
C=CCn1c(-c2cccs2)nc2ccccc21,.,2,7,2,-9,1
COc1cc(NC(=O)c2ccc([N+](=O)[O-])o2)ccc1NC(=O)c1cccs1,4,-5,0,35,-12,-1
CCOC(=O)c1c(NC(=O)/C=C/C(=O)O)sc(C)c1-c1ccc(C)c(C)c1,8,-5,-4,30,-18,1
O=C(NC1CCCCC1)C(c1ccccn1)N(C(=O)c1csnn1)c1ccccc1F (configuration not stated),0,.,.,.,.,.
COc1cc(C(=O)Nc2sc3c(c2C#N)CCN(C(C)=O)C3)cc(OC)c1OC,38*,79*,7,20,-23,29
CCN1CCN(S(=O)(=O)c2ccc(C(=O)Nc3sc4c(c3C(N)=O)CCN(CC)C4)cc2)CC1,58*,.,.,.,.,.
CCCc1cc(=O)oc2c3c(c(Cl)cc12)OCN(CCCO)C3,62*,.,.,.,.,.
CCC12CCCN3CCc4c(n(c5ccccc45)C(O)(C(=O)OC)C1)C32 (configuration not stated),114*,0,0,3,-8,22
CCN(CC)CCN1C(=O)C(O)=C(C(=O)c2ccco2)C1c1ccccn1 (configuration not stated),59*,10,-2,0,-24,9
CCn1c(SCC(=O)c2ccccc2)nc2sc3c(c2c1=O)CCN(C)C3,8,85*,12,5,-14,10
S=c1[nH]nc(C2CCCCC2)n1Cc1ccccc1,-1,5,4,24,-2,4
CCOC(=O)c1cc2c(=O)n3ccccc3nc2n(Cc2ccco2)c1=NC(=O)c1ccc(OC)cc1,-1,86*,3,25,-8,89*
O=C(NC(=S)Nc1ccc(N2CCCC2)cc1)c1ccc(F)cc1,-2,.,.,.,.,.
CCN1C=CC2=C(C#N)C(N)C(C#N)(C#N)C(c3ccccc3C(F)(F)F)C2C1 (configuration not stated),58*,83*,3,32,2,76*
CCN1/C(=C2\OC(=S)N(C)C2=O)Sc2ccccc21,-4,64*,-3,7,-9,14
CC(=O)c1sc2nc(C)cc(C)c2c1N,9,78*,4,20,-3,28
COCCNC(=O)C(=O)NCC1OCCN1S(=O)(=O)c1ccc(F)cc1 (configuration not stated),0,.,.,.,.,.
N#CC1(C#N)CC(C=O)=C(N)C1(C#N)CC(=O)c1ccc(F)cc1 (configuration not stated),33*,51*,-1,0,-8,21
CCN1CCN(C(=O)CCNC(=O)Cn2cnc3ccccc3c2=O)CC1,3,.,.,.,.,.
Cc1cccn2c(=O)c3cc(C(=O)NCCN4CCOCC4)n(C)c3nc12,4,.,.,.,.,.
CCCn1c(=N)c(S(=O)(=O)c2ccccc2)cc2c(=O)n3ccccc3nc21,198*,84*,1,-7,-17,22
Cc1ccc(C2C3CSCC=C3C(C#N)=C(N)C2(C#N)C#N)cc1 (configuration not stated),16*,-23,4,-6,0,-5
NC(=O)CC[C@@H]1NC(=O)[C@H](CO)NC(=O)c2cc([N+](=O)[O-])cc(I)c2NCCC[C@@H](C(N)=O)NC(=O)[C@H](Cc2ccc(O)cc2)NC1=O,.,3,18*,-8,-7,-1
O=c1c2c([N+](=O)[O-])cc([N+](=O)[O-])cc2sn1-c1ccc(Br)cc1,.,52,2,-9,92*,-33
